# Experimental data reported in ChEMBL document CHEMBL1138738, “Synthesis, in vitro pharmacology, structure-activity relationships, and pharmacokinetics of 3-alkoxy-2-amino-6-fluorobicyclo[3.1.0]hexane-2,6-dicarboxylic acid derivatives as potent and selective group II metabotropic glutamate receptor antagonists” (J Med Chem, 2004).
# Tests used:
# [1] = target: T1, Metabotropic glutamate receptor 2 (Rattus norvegicus, UniProt P31421); assay: Binding affinity towards metabotropic glutamate receptor 2 of rat expressed in CHO cells was determined by using [3H]MGS-0008; type: cell-based
# [2] = target: T2, Metabotropic glutamate receptor 1 (Rattus norvegicus, UniProt P23385); assay: Effective concentration for agonistic activity towards metabotropic glutamate receptor 1 of rat expressed in CHO cells; type: functional, cell-based
# [3] = target: T3, Metabotropic glutamate receptor 5 (Rattus norvegicus, UniProt P31424); assay: Effective concentration for agonistic activity towards metabotropic glutamate receptor 5 of rat expressed in CHO cells; type: functional, cell-based
# [4] = target: T4, Metabotropic glutamate receptor 6 (Rattus norvegicus, UniProt P35349); assay: Effective concentration for agonistic activity towards metabotropic glutamate receptor 6 of rat expressed in CHO cells; type: functional, cell-based
# [5] = target: T2, Metabotropic glutamate receptor 1; assay: Concentration required to inhibit metabotropic glutamate receptor 1 activity of rat expressed in CHO cells; type: cell-based
# [6] = target: Metabotropic glutamate receptor 4 (Rattus norvegicus, UniProt P31423); assay: Concentration required to inhibit metabotropic glutamate receptor 4 activity of rat expressed in CHO cells; type: cell-based
# [7] = target: T3, Metabotropic glutamate receptor 5; assay: Concentration required to inhibit metabotropic glutamate receptor 5 activity of rat expressed in CHO cells; type: cell-based
# [8] = target: T4, Metabotropic glutamate receptor 6; assay: Concentration required to inhibit metabotropic glutamate receptor 6 activity of rat expressed in CHO cells; type: cell-based
# [9] = target: Metabotropic glutamate receptor 7 (Rattus norvegicus, UniProt P35400); assay: Binding affinity towards metabotropic glutamate receptor 7 of rat expressed in CHO cells was determined by using [3H]LY341495
# [10] = Half-life in rat upon oral dose of 30 mg/kg; type: ADME, organism-based; set-up: dose 30 mg/kg, route oral; conditions: in vivo
# Summary of the method: (§1)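 Fasted rats were dosed orally at 3, 10 or 30 mg/kg. Plasma concentration-time profiles were measured by LC/ESI-MS/MS. Cmax, Tmax, elimination half-life and AUCinf were derived per dose group and reported as mean ± deviation.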
# [11] = target: T1, Metabotropic glutamate receptor 2; assay: Effective concentration for agonistic activity towards metabotropic glutamate receptor 2 of rat expressed in CHO cells; type: functional, cell-based
# [12] = target: T1, Metabotropic glutamate receptor 2; assay: Concentration required to inhibit metabotropic glutamate receptor 2 activity of rat expressed in CHO cells; type: cell-based
# [13] = Concentration of compound in brain of rat after 6 hr of oral dose 10 mg/kg; type: ADME, organism-based; set-up: dose 10 mg/kg, route oral
# Summary of the method: (§2)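 Rats given a single peroral dose of 10 mg/kg. Plasma and cerebrum were sampled at 1, 3, 6 and 24 h. Concentrations were measured by LC/ESI-MS/MS using an internal standard. Detection limits were 1 ng/mL in plasma and 1.5 ng/g in brain. Tmax, Cmax, terminal half-life (lambda z) and predicted AUCinf were derived from the mean time-course levels.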
# [14] = Peak plasma concentration in rats upon oral dose of 3 mg/kg; type: ADME, organism-based; set-up: dose 3 mg/kg, route oral; conditions: rat; summary of the method: as §1
# [15] = Peak plasma concentration in rats upon oral dose of 10 mg/kg; type: ADME, organism-based; set-up: dose 10 mg/kg, route oral; conditions: rat; summary of the method: as §1
# [16] = Peak plasma concentration in rats upon oral dose of 30 mg/kg; type: ADME, organism-based; set-up: dose 30 mg/kg, route oral; conditions: rat; summary of the method: as §1
# [17] = Peak plasma concentration in rat brain upon oral dose of 10 mg/kg; type: ADME, organism-based; set-up: dose 10 mg/kg, route oral; summary of the method: as §2
# [18] = Peak plasma concentration in rat plasma upon oral dose of 10 mg/kg; type: ADME, organism-based; set-up: dose 10 mg/kg, route oral; summary of the method: as §2
# [19] = Half-life in rat brain upon oral dose of 10 mg/kg; type: ADME, organism-based; set-up: dose 10 mg/kg, route oral; summary of the method: as §2
# [20] = Half-life in rat plasma upon oral dose of 10 mg/kg; type: ADME, organism-based; set-up: dose 10 mg/kg, route oral; summary of the method: as §2
# [21] = Concentration of compound in brain of rat after 24 hr of oral dose 10 mg/kg; type: ADME, organism-based; set-up: dose 10 mg/kg, route oral; summary of the method: as §2
# [22] = Concentration of compound in plasma of rat after 1 hr of oral dose 10 mg/kg; type: ADME, organism-based; set-up: dose 10 mg/kg, route oral; summary of the method: as §2
# [23] = Concentration of compound in plasma of rat after 3h of oral dose 10 mg/kg; type: ADME, organism-based; set-up: dose 10 mg/kg, route oral; summary of the method: as §2
# [24] = Concentration of compound in plasma of rat after 6 hr of oral dose 10 mg/kg; type: ADME, organism-based; set-up: dose 10 mg/kg, route oral; summary of the method: as §2
# [25] = Concentration of compound in plasma of rat after 24 hr of oral dose 10 mg/kg; type: ADME, organism-based; set-up: dose 10 mg/kg, route oral; summary of the method: as §2
# [26] = target: Metabotropic glutamate receptor 3 (Rattus norvegicus, UniProt P31422); assay: Binding affinity towards metabotropic glutamate receptor 3 of rat expressed in CHO cells was determined by using [3H]MGS-0008; type: cell-based
# [27] = Maximum time required to achieve peak plasma concentration upon oral dose of 3 mg/kg to rats; type: ADME, organism-based; set-up: dose 3 mg/kg, route oral; conditions: rat; summary of the method: as §1
# [28] = Maximum time required to achieve peak plasma concentration upon oral dose of 10 mg/kg to rats; type: ADME, organism-based; set-up: dose 10 mg/kg, route oral; conditions: rat; summary of the method: as §1
# [29] = Maximum time required to achieve peak plasma concentration upon oral dose of 30 mg/kg to rats; type: ADME, organism-based; set-up: dose 30 mg/kg, route oral; conditions: rat; summary of the method: as §1
# [30] = Maximum time required to achieve peak plasma concentration in rat brain upon oral dose of 10 mg/kg; type: ADME, organism-based; set-up: dose 10 mg/kg, route oral; summary of the method: as §2
# [31] = Maximum time required to achieve peak plasma concentration in rat plasma upon oral dose of 10 mg/kg; type: ADME, organism-based; set-up: dose 10 mg/kg, route oral; summary of the method: as §2
# [32] = Half-life in rat upon oral dose of 3 mg/kg; type: ADME, organism-based; set-up: dose 3 mg/kg, route oral; conditions: in vivo; summary of the method: as §1
# [33] = Half-life in rat upon oral dose of 10 mg/kg; type: ADME, organism-based; set-up: dose 10 mg/kg, route oral; conditions: in vivo; summary of the method: as §1
# T1 sequence (P31421 whole entry): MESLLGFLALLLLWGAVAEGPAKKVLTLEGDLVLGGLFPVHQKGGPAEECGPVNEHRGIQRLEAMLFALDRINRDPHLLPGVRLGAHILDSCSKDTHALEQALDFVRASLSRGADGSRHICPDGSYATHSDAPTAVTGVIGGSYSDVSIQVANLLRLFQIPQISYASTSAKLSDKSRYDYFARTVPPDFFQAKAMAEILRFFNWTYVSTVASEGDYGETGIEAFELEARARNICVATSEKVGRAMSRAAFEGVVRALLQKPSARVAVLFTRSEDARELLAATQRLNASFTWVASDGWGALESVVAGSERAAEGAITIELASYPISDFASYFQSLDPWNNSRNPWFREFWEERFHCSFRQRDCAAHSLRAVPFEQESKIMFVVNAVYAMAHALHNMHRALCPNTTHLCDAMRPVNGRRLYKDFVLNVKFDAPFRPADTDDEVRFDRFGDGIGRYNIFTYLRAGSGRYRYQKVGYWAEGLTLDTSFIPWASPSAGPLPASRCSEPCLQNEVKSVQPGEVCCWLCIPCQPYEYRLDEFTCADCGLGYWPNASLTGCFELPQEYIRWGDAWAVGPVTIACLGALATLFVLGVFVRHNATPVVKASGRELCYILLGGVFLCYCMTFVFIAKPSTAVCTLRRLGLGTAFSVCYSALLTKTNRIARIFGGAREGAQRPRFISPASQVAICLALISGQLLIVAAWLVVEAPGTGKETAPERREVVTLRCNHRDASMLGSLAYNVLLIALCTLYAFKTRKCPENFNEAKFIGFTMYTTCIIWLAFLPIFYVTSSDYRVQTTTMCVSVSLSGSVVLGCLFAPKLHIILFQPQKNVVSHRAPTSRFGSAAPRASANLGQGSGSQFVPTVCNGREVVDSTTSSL
# T3 sequence (P31424 whole entry): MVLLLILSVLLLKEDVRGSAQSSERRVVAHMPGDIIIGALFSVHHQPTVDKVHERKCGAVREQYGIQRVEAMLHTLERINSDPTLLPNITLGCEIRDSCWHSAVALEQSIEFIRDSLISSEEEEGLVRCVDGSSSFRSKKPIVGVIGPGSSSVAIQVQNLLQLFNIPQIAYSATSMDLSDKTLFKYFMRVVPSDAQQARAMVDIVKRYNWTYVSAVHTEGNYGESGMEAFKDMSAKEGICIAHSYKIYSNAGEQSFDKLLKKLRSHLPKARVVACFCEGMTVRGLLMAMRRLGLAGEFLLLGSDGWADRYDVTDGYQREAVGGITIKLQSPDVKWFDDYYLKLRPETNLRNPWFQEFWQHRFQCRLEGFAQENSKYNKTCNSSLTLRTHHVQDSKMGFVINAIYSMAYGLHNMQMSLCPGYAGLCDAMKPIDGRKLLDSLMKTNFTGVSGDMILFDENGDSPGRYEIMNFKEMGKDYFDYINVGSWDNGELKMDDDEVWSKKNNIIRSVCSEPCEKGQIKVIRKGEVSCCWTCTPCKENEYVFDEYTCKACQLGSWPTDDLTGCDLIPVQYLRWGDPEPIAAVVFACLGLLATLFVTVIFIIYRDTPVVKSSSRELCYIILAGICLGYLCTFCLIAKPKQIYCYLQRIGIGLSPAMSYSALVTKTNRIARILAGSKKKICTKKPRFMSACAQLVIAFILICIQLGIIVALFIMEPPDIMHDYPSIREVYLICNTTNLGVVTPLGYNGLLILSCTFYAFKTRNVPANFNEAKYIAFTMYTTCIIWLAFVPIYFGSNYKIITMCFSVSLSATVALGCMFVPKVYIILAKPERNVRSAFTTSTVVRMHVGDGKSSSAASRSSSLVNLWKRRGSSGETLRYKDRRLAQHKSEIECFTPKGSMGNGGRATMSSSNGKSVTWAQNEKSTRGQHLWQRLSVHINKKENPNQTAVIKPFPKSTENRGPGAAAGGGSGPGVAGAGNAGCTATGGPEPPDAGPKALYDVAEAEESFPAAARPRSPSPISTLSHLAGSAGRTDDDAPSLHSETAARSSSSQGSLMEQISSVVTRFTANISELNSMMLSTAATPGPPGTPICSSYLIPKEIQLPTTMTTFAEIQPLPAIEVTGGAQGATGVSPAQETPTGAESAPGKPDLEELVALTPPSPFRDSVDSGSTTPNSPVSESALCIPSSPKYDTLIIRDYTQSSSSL
# T2 sequence (P23385 whole entry): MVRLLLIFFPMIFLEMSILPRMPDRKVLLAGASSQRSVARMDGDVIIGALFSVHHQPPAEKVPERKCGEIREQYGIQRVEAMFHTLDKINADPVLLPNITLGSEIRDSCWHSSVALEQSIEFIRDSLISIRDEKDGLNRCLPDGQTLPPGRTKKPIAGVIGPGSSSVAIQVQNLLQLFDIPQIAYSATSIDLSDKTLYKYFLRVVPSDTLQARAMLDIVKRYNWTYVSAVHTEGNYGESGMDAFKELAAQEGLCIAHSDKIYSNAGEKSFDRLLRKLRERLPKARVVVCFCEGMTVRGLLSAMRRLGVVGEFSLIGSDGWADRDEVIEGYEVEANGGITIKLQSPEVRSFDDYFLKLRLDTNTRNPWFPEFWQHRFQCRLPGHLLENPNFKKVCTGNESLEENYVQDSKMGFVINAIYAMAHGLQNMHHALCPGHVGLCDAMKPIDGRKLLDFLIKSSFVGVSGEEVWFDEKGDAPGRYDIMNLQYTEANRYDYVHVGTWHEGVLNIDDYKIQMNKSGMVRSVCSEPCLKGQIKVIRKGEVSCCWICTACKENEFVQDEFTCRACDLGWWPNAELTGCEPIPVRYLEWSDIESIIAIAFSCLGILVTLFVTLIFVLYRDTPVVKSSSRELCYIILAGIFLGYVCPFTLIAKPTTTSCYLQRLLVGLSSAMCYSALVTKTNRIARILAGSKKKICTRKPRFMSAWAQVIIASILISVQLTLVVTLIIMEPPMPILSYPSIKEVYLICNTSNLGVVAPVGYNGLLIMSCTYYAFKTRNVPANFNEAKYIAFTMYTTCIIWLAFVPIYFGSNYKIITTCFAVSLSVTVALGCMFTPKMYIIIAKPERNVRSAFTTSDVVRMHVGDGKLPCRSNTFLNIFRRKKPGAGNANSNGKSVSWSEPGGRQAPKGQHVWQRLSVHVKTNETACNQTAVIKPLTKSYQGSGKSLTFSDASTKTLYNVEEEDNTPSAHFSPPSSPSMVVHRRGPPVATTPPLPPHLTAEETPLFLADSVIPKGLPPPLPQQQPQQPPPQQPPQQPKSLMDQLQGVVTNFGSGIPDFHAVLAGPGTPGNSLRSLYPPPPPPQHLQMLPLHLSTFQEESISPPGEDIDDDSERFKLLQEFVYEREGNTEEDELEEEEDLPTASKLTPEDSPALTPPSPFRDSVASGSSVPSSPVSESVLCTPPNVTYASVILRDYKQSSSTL
# T4 sequence (P35349 whole entry): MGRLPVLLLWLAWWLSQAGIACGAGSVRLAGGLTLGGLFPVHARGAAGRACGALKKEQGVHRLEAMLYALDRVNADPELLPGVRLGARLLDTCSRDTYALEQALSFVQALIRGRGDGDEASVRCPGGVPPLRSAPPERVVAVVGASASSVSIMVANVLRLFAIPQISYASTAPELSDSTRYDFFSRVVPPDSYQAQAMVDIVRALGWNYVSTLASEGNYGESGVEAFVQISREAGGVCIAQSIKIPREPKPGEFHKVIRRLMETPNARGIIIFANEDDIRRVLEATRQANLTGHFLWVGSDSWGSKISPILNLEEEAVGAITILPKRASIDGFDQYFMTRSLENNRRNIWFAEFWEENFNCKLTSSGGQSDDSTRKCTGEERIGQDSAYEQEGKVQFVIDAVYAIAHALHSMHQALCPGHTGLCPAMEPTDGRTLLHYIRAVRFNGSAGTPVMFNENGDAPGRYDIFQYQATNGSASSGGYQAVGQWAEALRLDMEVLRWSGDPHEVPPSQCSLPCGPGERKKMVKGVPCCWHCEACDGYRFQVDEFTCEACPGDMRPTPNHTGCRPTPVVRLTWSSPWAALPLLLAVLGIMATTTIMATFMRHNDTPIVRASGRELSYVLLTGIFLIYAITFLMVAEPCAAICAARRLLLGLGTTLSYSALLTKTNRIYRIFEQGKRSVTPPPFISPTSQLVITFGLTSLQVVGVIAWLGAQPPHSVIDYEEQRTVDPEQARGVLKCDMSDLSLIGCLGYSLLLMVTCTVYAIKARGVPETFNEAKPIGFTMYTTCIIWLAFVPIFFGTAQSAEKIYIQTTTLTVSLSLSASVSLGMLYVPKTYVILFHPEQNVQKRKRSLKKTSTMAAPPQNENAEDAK
# Chain of Metabotropic glutamate receptor 7 (P35400 whole entry): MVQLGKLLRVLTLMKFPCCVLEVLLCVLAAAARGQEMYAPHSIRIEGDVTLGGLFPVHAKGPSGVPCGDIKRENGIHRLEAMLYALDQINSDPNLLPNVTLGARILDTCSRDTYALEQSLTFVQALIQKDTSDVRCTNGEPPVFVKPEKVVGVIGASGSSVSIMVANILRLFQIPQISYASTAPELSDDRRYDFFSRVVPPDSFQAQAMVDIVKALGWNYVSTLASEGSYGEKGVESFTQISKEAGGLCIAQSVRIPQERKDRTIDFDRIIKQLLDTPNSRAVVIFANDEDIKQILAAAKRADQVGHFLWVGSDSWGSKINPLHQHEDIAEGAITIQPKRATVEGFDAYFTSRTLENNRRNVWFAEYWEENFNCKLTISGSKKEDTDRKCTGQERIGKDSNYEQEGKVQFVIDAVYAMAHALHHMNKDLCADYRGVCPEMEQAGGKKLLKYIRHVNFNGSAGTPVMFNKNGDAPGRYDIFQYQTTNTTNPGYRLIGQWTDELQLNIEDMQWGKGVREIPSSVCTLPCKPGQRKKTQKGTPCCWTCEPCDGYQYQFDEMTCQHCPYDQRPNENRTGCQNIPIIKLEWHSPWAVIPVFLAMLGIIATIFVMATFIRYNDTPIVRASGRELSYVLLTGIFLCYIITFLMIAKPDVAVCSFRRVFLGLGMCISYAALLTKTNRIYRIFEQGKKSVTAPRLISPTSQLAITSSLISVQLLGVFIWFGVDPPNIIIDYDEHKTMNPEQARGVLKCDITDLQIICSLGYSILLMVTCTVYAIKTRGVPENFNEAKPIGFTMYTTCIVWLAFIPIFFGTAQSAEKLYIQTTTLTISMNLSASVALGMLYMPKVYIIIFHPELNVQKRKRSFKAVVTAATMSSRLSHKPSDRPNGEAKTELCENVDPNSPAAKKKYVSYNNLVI
smiles,measurement,setting,value
N[C@]1(C(=O)O)[C@H]2[C@@H](C[C@H]1OCc1cccc(-c3ccccc3)c1)[C@]2(F)C(=O)O,Ki,[1],9.34 nM
N[C@]1(C(=O)O)[C@H]2[C@@H](C[C@H]1OCc1cccc(C(F)(F)F)c1)[C@]2(F)C(=O)O,Ki,[1],5.72 nM
N[C@](CC1c2ccccc2Oc2ccccc21)(C(=O)O)[C@H]1C[C@@H]1C(=O)O,EC50,[2],> 100000 nM
same,EC50,[3],> 100000 nM
same,EC50,[4],> 100000 nM
same,IC50,[5],8990 nM
same,IC50,[6],2650 nM
same,IC50,[7],11400 nM
same,IC50,[8],1140 nM
same,Ki,[9],110 nM
N[C@]1(C(=O)O)[C@H]2[C@@H](C[C@H]1OCc1cc(Cl)ccc1Cl)[C@]2(F)C(=O)O,Ki,[1],11.8 nM
N[C@]1(C(=O)O)[C@H]2[C@@H](C[C@H]1OCc1cccc(Cl)c1)[C@]2(F)C(=O)O,Ki,[1],3.28 nM
N[C@]1(C(=O)O)[C@H]2[C@@H](C[C@H]1OCc1cc(F)ccc1F)[C@]2(F)C(=O)O,Ki,[1],14.4 nM
N[C@]1(C(=O)O)[C@H]2[C@@H](C[C@H]1OCc1c(F)cccc1F)[C@]2(F)C(=O)O,Ki,[1],7.02 nM
N[C@@]1(C(=O)O)[C@@H](OCc2ccc(Cl)c(Cl)c2)C[C@@H]2[C@H]1[C@@]2(F)C(=O)O,Ki,[1],17.1 nM
N[C@]1(C(=O)O)[C@H]2[C@@H](C[C@H]1OC(c1ccccc1)c1ccccc1)[C@]2(F)C(=O)O,half-life,[10],3.63 h
same,EC50,[11],> 100000 nM
same,IC50,[12],24.4 nM
same,concentration at 6 h,[13],2.04 ng/mL
same,Cmax,[14],25 ng/mL
same,Cmax,[15],85.1 ng/mL
same,Cmax,[16],312 ng/mL
same,Cmax,[17],2.04 ng/mL
same,Cmax,[18],61.3 ng/mL
same,half-life,[19],9 h
same,half-life,[20],2.8 h
same,concentration at 24 h,[21],0.51 ng/mL
same,concentration at 1 h,[22],61.3 ng/mL
same,concentration at 3 h,[23],37.6 ng/mL
same,concentration at 6 h,[24],23.1 ng/mL
same,concentration at 24 h,[25],0.2 ng/mL
same,Ki,[1],2.58 nM
same,Ki,[26],3.93 nM
same,Tmax,[27],0.7 h
same,Tmax,[28],1.8 h
same,Tmax,[29],1 h
same,Tmax,[30],6 h
same,Tmax,[31],1 h
same,half-life,[32],1.62 h
same,half-life,[33],2.2 h
N[C@]1(C(=O)O)[C@H]2[C@@H](C[C@H]1OC(c1ccc(Cl)cc1)c1ccc(Cl)cc1)[C@]2(F)C(=O)O,Ki,[1],3.75 nM
N[C@]1(C(=O)O)[C@H]2[C@@H](C[C@H]1OCc1cccc(C(=O)O)c1)[C@]2(F)C(=O)O,Ki,[1],1.06 nM
N[C@]1(C(=O)O)[C@H]2[C@@H](C[C@H]1OCc1cccc(Br)c1)[C@]2(F)C(=O)O,Ki,[1],4.71 nM
N[C@]1(C(=O)O)[C@H]2[C@@H](C[C@H]1OCc1cccc(Cl)c1Cl)[C@]2(F)C(=O)O,Ki,[1],4.35 nM
Cc1cccc(CO[C@@H]2C[C@@H]3[C@H]([C@]2(N)C(=O)O)[C@@]3(F)C(=O)O)c1,Ki,[1],4.53 nM
N[C@]1(C(=O)O)[C@H]2[C@@H](C[C@H]1OCc1cc(Cl)c(Cl)c(Cl)c1)[C@]2(F)C(=O)O,Ki,[1],3.67 nM
